An excerpt weighted towards active compounds, which were near 3% of everything screened.
HTR1A agonist – activates the human 5-HT1a serotonin receptor; P08908; CHO 5-HT1a Ga15 NFAT-bla reporter, FRET ratio; 0% basal, 100% maximal reference agonist; activation, % at 10 µM; actives 0.56% (n = 65,000);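 active = activation above the screen-wide mean activation plus 3 SD, cut at about 19% in these data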;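 also: 0% = DMSO wells and 100% = 5-CT at EC100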
Target sequence (P08908 whole entry, looked up): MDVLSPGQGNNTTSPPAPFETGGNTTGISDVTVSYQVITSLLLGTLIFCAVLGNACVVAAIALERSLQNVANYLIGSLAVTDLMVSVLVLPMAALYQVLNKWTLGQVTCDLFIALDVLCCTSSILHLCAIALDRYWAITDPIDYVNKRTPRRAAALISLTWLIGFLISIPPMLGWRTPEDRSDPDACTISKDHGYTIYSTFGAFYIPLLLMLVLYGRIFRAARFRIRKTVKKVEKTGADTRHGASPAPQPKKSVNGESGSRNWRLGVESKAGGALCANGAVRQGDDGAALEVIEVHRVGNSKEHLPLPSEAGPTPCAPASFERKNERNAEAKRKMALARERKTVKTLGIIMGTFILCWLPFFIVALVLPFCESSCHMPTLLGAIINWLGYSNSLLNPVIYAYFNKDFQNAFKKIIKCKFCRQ
5HT1E ag – activates the human 5-HT1E serotonin receptor | P28566 | CHO 5-HT1E Ga15 NFAT-bla reporter, FRET; 0% DMSO wells, 100% control agonist wells | activation, % at 6 µM | actives 0.69% (n = 65,000) | AID 574;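 active = activation above a set limit, the screen-wide mean activation plus 3 SD, cut at about 8.5% in these data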;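 also: 100% = positive control agonist at 1 µM giving full maximal response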
S1P3 agonist – activates the human S1P3 receptor. actives 0.1% (n = 60,000). AID 373. activation, % at 4.5 µM. Q99500. S1P3 NFAT-BLA reporter cells, agonism, FRET ratio; relative to 1 µM S1P, basal subtracted;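 active = activation above the screen-wide mean plus 3 SD, cut at about 4.5% in these data, passing the limit was not always enough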
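Assay system: CHO cells stably expressing human S1P3, Gα16 and NFAT-β-lactamase reporter. Timing: overnight plating, 4 h compound 37 °C, 2 h substrate RT. Signal: β-lactamase FRET emission ratio 460/535 nm. Measure: percent activation versus median 1 µM S1P response, basal-subtracted, per plate. Repeats: primary screen single test, confirmation screen in triplicate.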
5HT1E antag – blocks the human 5-HT1E serotonin receptor; CHO 5-HT1E Ga15 NFAT-bla reporter, FRET, antagonist; inhibition, % at 6 µM; actives 0.99% (n = 65,000); AID 571;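 active = inhibition above a set limit, the mean inhibition across every tested compound plus 3 SD, cut at about 29% in these data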;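 also: signal is the 460 over 535 nm emission ratio of beta-lactamase substrate; 0% = agonist plus DMSO wells and 100% = wells without agonist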
S1P1 ag-PAM – agonists and agonism potentiators of human S1P1 receptor; S1P1 CRE-bla cells, forskolin, beta-lactamase FRET, potentiator mode; S1P1 agonist co-added at EC20, 2 nM; 100% = saturating reference agonist, 0% = basal; activation, % at 9.5 µM; actives 0.57% (n = 56,000);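 active = activation above a cutoff set at the mean activation of all tested compounds plus 3 SD, cut at about 54% in these data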;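 also: forskolin at 4 µM as EC80 and the EC20 agonist is SEW2871; 100% = SEW2871 at its EC100 plus forskolin at EC80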
5HT1a antag – 5-HT1a (human) receptor antagonism. actives 0.68% (n = 62,000). inhibition, % at 10 µM. CHO 5-HT1a Ga15 NFAT-bla reporter, antagonist mode. AID 612. P08908;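 active = inhibition above the mean of all tested compounds plus 3 SD, cut at about 43% in these data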;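 also: receptor stimulated by 5-CT agonist at 100 nM near EC80; beta-lactamase reporter measured by ratiometric fluorescence of a cleavable substrate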
Starred values were filed as active, the others as inactive; . = not tested or not shown.

SMILES | HTR1A agonist | 5HT1E ag | S1P3 agonist | 5HT1E antag | S1P1 ag-PAM | 5HT1a antag
COC(=O)c1cc(OC)c(OC)cc1NC(=O)C1CCC(=O)N1S(=O)(=O)c1ccc(C)cc1 (stereo not drawn) | 3 | 0 | -1 | 36* | 8 | 15
CCOC(=O)C1=C(N)n2c(s/c(=C\c3cccnc3)c2=O)=C(C#N)C1c1cccnc1 (stereo not drawn) | 0 | 19* | -2 | -7 | -1 | -9
O=C(NCc1ccccc1)NC1(C(=O)N2CCN(c3ncccn3)CC2)CCCCC1 | -1 | 0 | 0 | -1 | -24 | 5
CC(=O)C1=C(C)Nc2ncnn2C1c1ccc(Cl)cc1Cl (stereo not drawn) | 0 | 1 | -1 | 0 | 4 | -10
COc1ccc(-c2nc3cc(NC(=O)Cc4ccc(OC)c(OC)c4)ccc3o2)cc1 | 6 | 0 | -1 | 7 | 81* | 10
COc1ccc(NS(=O)(=O)c2cc(C)ccc2NC(=O)c2cc(C)oc2C)cc1 | 0 | 0 | -1 | 61* | -13 | 63*
CCOc1ccc(NC(=O)CCN2CCN(c3ccccc3OC)CC2)cc1 | 1 | 1 | -1 | 2 | -2 | 100*
O=C(NCCCN1CCCC1=O)c1cccc(N2CCCC2=O)c1 | -2 | -1 | -1 | 9 | -10 | 3
Nc1nonc1C(=O)NCCNCc1cc(Br)ccc1OCc1ccc(F)cc1 | -1 | 0 | -2 | 10 | 93* | 49*
COc1cccc(CNC(=O)C2CCN(S(=O)(=O)N3CC(C)CC(C)C3)CC2)c1 (stereo not drawn) | 0 | 1 | 0 | 2 | -7 | -16
O=C(CSc1ncccc1-c1nc2ccccc2[nH]1)N1CCN(c2ccccc2F)CC1 | 3 | 8.7* | 0 | 6 | 5 | 18
Cc1ccccc1NC(=O)CN(C)S(=O)(=O)c1cccc2cccnc12 | -1 | 0 | 1 | -13 | 2 | -4
CSCC[C@H](NC(=O)Nc1ccc(C)cc1C)C(=O)O | 111* | 0 | 1 | 5 | 11 | -4
CC(C)COP(=O)(c1ccc(N(C)C)cc1)C(O)c1ccccc1F (stereo not drawn) | 0 | -1 | -2 | 2 | 6 | 8
CCn1c(SCC(=O)NCC2CCCO2)nc2c(c1=O)SC(C)C2 (stereo not drawn) | 19* | 1 | 0 | -8 | -14 | -10
Cc1noc(C)c1S(=O)(=O)N(CC(=O)Nc1ccc2c(c1)OCO2)c1ccc(C(C)C)cc1 | 0 | 0 | -2 | 3 | 79* | 15
CCn1c2ccccc2c2cc(Nc3cc(C)nc4ncnn34)ccc21 | -2 | 0 | -1 | 70* | -100 | 72*
CN(CCCCCNC(=O)/C=N/O)Cc1ccccc1 | -1 | -1 | -4 | -11 | 7 | .
Cc1ccc(C(=O)Nc2c3c(nn2C(C)(C)C)CS(=O)(=O)C3)cc1C | 3 | 0 | . | -10 | . | -1
NC/C(=N\O)c1ccc(Cl)cc1Cl | -2 | 13* | 0 | 1 | -7 | -15
CC(=O)Nc1nc2ccccc2n1CCN(C)C | -2 | 0 | -2 | -1 | -13 | -3
O=C(Cc1ccc(-n2cccc2)cc1)NCc1cccs1 | -3 | 0 | -2 | 51* | 6 | 36
O=C1CC(Sc2nnc(-c3ccccc3O)o2)C(=O)N1c1ccccc1 (stereo not drawn) | -2 | 1 | 0 | 3 | 0 | 12
Cc1cc(S(=O)(=O)NCCc2ccccc2)c(C)s1 | -4 | -1 | 0 | 0 | -11 | 0
Cc1nnc(SCCn2c(N3CCN(c4ccccc4)CC3)nc3c2c(=O)n(C)c(=O)n3C)s1 | 1 | 1 | -1 | -6 | -22 | -7
SMILES | HTR1A agonist | 5HT1E ag | S1P3 agonist | 5HT1E antag | S1P1 ag-PAM | 5HT1a antag
Cc1nn(Cc2ccccc2)c2sc(C(=O)NCc3cccnc3)cc12 | 39* | 0 | 0 | 14 | -13 | 2
[O-][N+]1=C2CCC/C(=N\O)C2=NC12CCCCC2 | -4 | 0 | -1 | -3 | -9 | -9
COc1cccc(C2=Nn3c(nnc3-c3ccccc3O)SC2)c1 | 0 | -1 | -1 | 13 | 6 | 6
Cn1cc(CC(=O)NCCCN2CCCC2=O)c2ccccc21 | -1 | 0 | 0 | 5 | 9 | 11
COc1ccc(N2CCN(c3nc(NCCc4ccc(OC)c(OC)c4)nc(OC)n3)CC2)cc1 | 5 | 0 | -2 | 21 | -23 | 46*
O=C(Nc1ccccc1NC(=O)c1c(F)c(F)c(F)c(F)c1F)c1c(F)c(F)c(F)c(F)c1F | 2 | 1 | -1 | 30* | -14 | 27
CCN1CCCC1CNC(=O)c1nn(-c2ccc(C)cc2)c(=O)c2c1c1ccccc1n2C (stereo not drawn) | 0 | 37* | 0 | -7 | -8 | -11
COc1cccc(C2=CC(c3cccc(OC)c3OC)n3nnnc3N2)c1 (stereo not drawn) | -2 | 0 | -1 | 10 | -12 | 24
Nc1nonc1/C(=N/O)N1CCN(CCO)CC1 | -2 | 0 | -1 | -18 | -7 | 1
Cc1ccccc1-c1nnc(SCc2ccccc2F)o1 | 4 | 0 | 0 | 5 | 89* | 0
Clc1ccc2[nH]c3c(NCC4CCCO4)ncnc3c2c1 (stereo not drawn) | 4 | 0 | 0 | 32* | 35 | 11
Cc1nn(-c2ccccc2)c(OC(=O)c2cccs2)c1S(=O)(=O)c1ccccc1 | 81* | -1 | 1 | 4 | 5 | -6
N#Cc1c(N)nc(SCC(=O)NCCc2ccccc2)c(C#N)c1-c1cccs1 | 12 | 2 | -4 | 13 | -9 | .
Cc1cc(=O)oc2cc(OCC(=O)N3c4ccccc4CC3C)ccc12 (stereo not drawn) | -1 | 0 | 0 | 33* | 28 | 24
COc1ccc(N2C(=O)CC(Sc3nnc(-c4ccccc4)o3)C2=O)cc1 (stereo not drawn) | -3 | 0 | -1 | -5 | -20 | 47*
Cc1cc(C)cc(-c2nc(-c3ccncc3)no2)c1 | -2 | 0 | -1 | -7 | 105* | -4
Cc1oc(-c2ccc(Cl)cc2)nc1CN1CCCC(C(=O)NCCCN2CCOCC2)C1 (stereo not drawn) | -4 | 23* | -1 | -3 | -11 | 0
Cc1ccc(C)c(N2CCN(CC(=O)Nc3ccc4[nH]c(=O)[nH]c4c3)CC2)c1 | 0 | 23* | -1 | -9 | -4 | 8
COc1cccc(C2CC(c3cccc(Br)c3)n3nc(N)nc3N2)c1 (stereo not drawn) | -1 | 0 | -1 | -1 | -28 | -2
COc1ccccc1CC1(C)NC(=O)N(CC(=O)Nc2cc(C)on2)C1=O (stereo not drawn) | -3 | -1 | 1 | 9 | 7 | 3
CCOC(=O)c1c(NC(=O)c2nn(CC)cc2Br)c(C#N)cn1-c1ccccc1 | 1 | 0 | 0 | 40* | -26 | 18
CC1(c2ccc(Cl)cc2Cl)OCC(Cn2ccnc2)O1 (stereo not drawn) | 1 | -2 | -1 | 12 | 7 | 16
COc1cc2c(cc1OC)-c1cc(N3CCCc4ccccc43)nc(=O)n1CC2 | 2 | 2 | 2 | 64* | -25 | 13

Assay outcomes as filed in PubChem.
